According to ChEMBL document CHEMBL3112463, “Synthesis and biological activity of polyalthenol and pentacyclindole analogues” (2014):
Values after ≈ are worked out from the molar mass of the structure shown.

Assays:
Assay type in all cases: functional
T47D = test: Antiproliferative activity against human T47D cells assessed as growth inhibition after 48 hrs by SRB assay
Summary of the method: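 T-47D cells grown at 37 °C, 5% CO₂ in serum- and 2 mM L-glutamine-containing medium. Trypsinized, viability >97% by trypan blue, seeded at 15,000 cells/well. Compounds added day 1 in triplicate dilutions (DMSO vehicle 0.25% v/v as control) for 48 h. Cold 50% TCA fixation 60 min at 4 °C, SRB read at 492 nm with blank correction.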

SW1573 = test: Antiproliferative activity against human SW1573 cells assessed as growth inhibition after 48 hrs by SRB assay; conditions: SW1573, 48 h
Summary of the method: (§1)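 Cells maintained at 37 °C, 5% CO₂ in medium with foetal calf serum and 2 mM L-glutamine. Trypsinized into antibiotic medium, >97% viable by trypan blue, plated at 10,000 cells/well. Triplicate dilutions from DMSO stocks (0.25% v/v DMSO control) added on day 1 for 48 h. TCA fixation (50%, 4 °C, 60 min), SRB stain, OD 492 nm corrected for medium-only blank.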

HeLa = test: Antiproliferative activity against human HeLa cells assessed as growth inhibition after 48 hrs by SRB assay; summary of the method: as §1
[1] = Antiproliferative activity against human HBL100 cells assessed as growth inhibition after 48 hrs by SRB assay; conditions: HBL-100, 48 h; summary of the method: as §1
A549 = test: Antiproliferative activity against human A549 cells assessed as growth inhibition after 48 hrs by SRB assay; conditions: A549, 48 h
Summary of the method: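 Cells kept in medium with foetal calf serum and 2 mM L-glutamine at 37 °C, 5% CO₂. Trypsinized, resuspended in penicillin/streptomycin medium, >97% trypan blue viability, seeded at 10,000 cells/well. Compounds from DMSO stocks (0.25% v/v DMSO control), triplicate dilutions, added day 1 for 48 h. Fixed with cold 50% TCA for 60 min at 4 °C, then SRB staining, OD 492 nm, background corrected.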

WiDr = test: Antiproliferative activity against human WiDr cells assessed as growth inhibition after 48 hrs by SRB assay
Summary of the method: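 WiDr cells seeded at 20,000 cells/well after trypsinization into antibiotic-containing medium (trypan blue viability >97%). Culture at 37 °C, 5% CO₂ with foetal calf serum and 2 mM L-glutamine. Exposure to triplicate compound dilutions from DMSO stocks (0.25% v/v DMSO control) started day 1, lasting 48 h. Fixed with ice-cold 50% TCA, 60 min at 4 °C, then SRB, OD 492 nm background-subtracted.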

Staphylococcus aureus = test: Antimicrobial activity against Staphylococcus aureus ATCC 29213 after 24 hrs by broth microdilution method; conditions: ATCC 29213, 24 h
Summary of the method: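 Bacteria grown on nutrient agar at 35–37 °C for 24 h, then suspended in normal saline to approx. […] by matching to 0.5 McFarland standard. Broth microdilution in Mueller Hinton broth with growth and sterility controls, compounds first dissolved in DMSO.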

| SMILES | GI50 (T47D) [µM] | GI50 (SW1573) [µM] | GI50 (HeLa) [µM] | GI50 (A549) [µM] | MIC (Staphylococcus aureus) [µM] | GI50 [1] [µM] | GI50 (WiDr) [µM] |
| --- | --- | --- | --- | --- | --- | --- | --- |
| COC(=O)[C@@]1(C)CCC=C2[C@@H]1CC[C@@H](C)[C@]2(C)Cc1c[nH]c2ccc(F)cc12 | 3.9 | 7.3 | 3.7 | 6.2 |  | 4.8 | 8 |
| COC(=O)[C@@]1(C)CCC=C2[C@@H]1CC[C@@H](C)[C@]2(C)Cc1c[nH]c2ccc(OC)cc12 | 3.7 | 1.3 | 1.2 | 2.2 |  | 2.1 | 5.7 |
| COC(=O)[C@@]1(C)CCC=C2[C@@H]1CC[C@@H](C)[C@]2(C)Cc1c(C)[nH]c2ccc(Br)cc12 | 16 | 14 | 11 | 15 |  | 15 | 15 |
| COC(=O)[C@@]1(C)CCC=C2[C@@H]1CC[C@@H](C)[C@]2(C)Cc1c[nH]c2ccccc12 | 4.2 | 7.3 | 3.6 | 5 |  | 4.5 | 8.7 |

Now from value to compound, other results behind:

| GI50 (T47D) [µM] | GI50 (SW1573) [µM] | GI50 (HeLa) [µM] | GI50 (A549) [µM] | MIC (Staphylococcus aureus) [µM] | SMILES | GI50 [1] [µM] | GI50 (WiDr) [µM] |
| --- | --- | --- | --- | --- | --- | --- | --- |
| 17 | 7.9 | 4.4 | 45 | 50 (≈ 19.7 µg/mL) | COC(=O)[C@@]1(C)CCC=C2[C@@H]1CC[C@@H](C)[C@]2(C)Cc1c(C=O)[nH]c2ccccc12 | 7.5 | 20 |
| 3.4 | 8.3 | 3.2 | 4.6 |  | COC(=O)[C@@]1(C)CC[C@@H]2C3=C1CC[C@@H](C)[C@]3(C)Cc1c2[nH]c2ccccc12 | 3.5 | 4 |
| 6.5 | 5.9 | 3.9 | 7.7 |  | COC(=O)[C@@]1(C)CC[C@@H]2C3=C1CC[C@@H](C)[C@]3(C)Cc1c2[nH]c2ccc(OC)cc12 | 5 | 1.2 |
